The text below walks through data of ChEMBL document CHEMBL1124865, “Synthesis and biological evaluation of a series of parenteral 3'-quaternary ammonium cephalosporins” (J Med Chem, 1990).

Converted amounts (≈) assume the structure as drawn. A value given as a limit tells only on which side of the number the result lay.

Data set [1] can be described thus: Terminal half life in Rhesus monkeys at the dose of 30 mg/kg. The format is ADME, organism-based, Macaca mulatta. The arrangement: dose 30 mg/kg. The following applies: rhesus monkey, in vivo. Summed up:
(§1)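 Male rhesus monkeys dosed intravenously at 30 mg/kg. Plasma sampled from 0.08–0.1 h up to 6–8 h; urine collected over 0–6/8 and 6/8–24 h. Samples measured by microbiological assay.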

Data set [2] has as its system Enterobacter cloacae. Description: Antibacterial activity against Enterobacter cloacae 265A. The format is functional. The following applies: Enterobacter cloacae; read-out: MIC.
Data set [3] deals with Escherichia coli. Description: Antibacterial activity against Escherichia coli EC14. In kind it is functional. The following applies: Escherichia coli; read-out: MIC.
Data set [4] has as its system Enterobacter cloacae. As to the kind of experiment: Antibacterial activity against Enterobacter cloacae EB5. The format is functional. The following applies: Enterobacter cloacae; read-out: MIC.
Data set [5] relates to Escherichia coli. As to the kind of experiment: Antibacterial activity against Escherichia coli TEM. The format is functional. To be noted: Escherichia coli; read-out: MIC.
The species named for data set [6] is Cavia porcellus. As to the kind of experiment: In vitro relative anticholinergic potential in isolated guinea pig trachea. The format is functional. An outline of the steps:
(§2)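 Guinea pig trachea in Krebs' solution at 37.5 °C, 95% O2/5% CO2, pH 7.4, 2 g resting tension. Cumulative carbachol log dose-response curve (3-fold steps) run before and 30 min after adding antagonist at 1 mM. […] Tukey test on log2 dose ratios.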

Data set [7] relates to Klebsiella pneumoniae. As to the kind of experiment: microbe, parasite or virus in culture. In kind it is functional. The following applies: Klebsiella pneumoniae; read-out: MIC.
The test system of data set [8] is Klebsiella pneumoniae. Description: Antibacterial activity against Klebsiella pneumoniae X26. The format is functional. To be noted: Klebsiella pneumoniae; read-out: MIC.
The subject of data set [9] is Monkey. As to the kind of experiment: Percent of dose in Rhesus monkeys urine at the dose of 30 mg/kg. The format is functional, Cercopithecidae. An outline of the steps: as §1
Data set [10] concerns Pseudomonas aeruginosa. Description: Antibacterial activity against Pseudomonas aeruginosa X528. To be noted: Pseudomonas aeruginosa; read-out: MIC. In kind it is functional.
Data set [11] relates to Pseudomonas aeruginosa. As to the kind of experiment: Antibacterial activity against Pseudomonas aeruginosa PS18. The following applies: Pseudomonas aeruginosa; read-out: MIC. In kind it is functional.
Data set [12] deals with Staphylococcus aureus. As to the kind of experiment: Antibacterial activity against penicillin G resistance Staphylococcus aureus. The following applies: Staphylococcus aureus; read-out: MIC. The format is functional.
Data set [13] concerns Staphylococcus aureus. Description: Antibacterial activity against penicillin G susceptible Staphylococcus aureus. To be noted: Staphylococcus aureus; read-out: MIC. The format is functional.
Data set [14] has as its system Streptococcus pneumoniae. Description: Antibacterial activity against Streptococcus pneumoniae. The format is functional. To be noted: Streptococcus pneumoniae; read-out: MIC.
Data set [15] concerns Serratia marcescens. As to the kind of experiment: Antibacterial activity against Serratia marcescens SE3. The format is functional. To be noted: Serratia marcescens; read-out: MIC.
The subject of data set [16] is Streptococcus pyogenes. As to the kind of experiment: Antibacterial activity against Streptococcus pyogenes. The format is functional. The following applies: Streptococcus pyogenes; read-out: MIC.
Data set [17] has as its system Enterococcus faecium. As to the kind of experiment: Antibacterial activity against Enterococcus faecium. The following applies: Enterococcus faecium; read-out: MIC. The format is functional.
Data set [18] can be described thus: In vitro dose required for anticholinergic activity in isolated guinea pig trachea. In kind it is functional.
The subject of data set [19] is Streptococcus pyogenes. As to the kind of experiment: Antibacterial activity against Streptococcus pyogenes.
For data set [20], the species on record is Cavia porcellus. As to the kind of experiment: In vitro relative anticholinergic activity in isolated guinea pig trachea. The format is functional. To be noted: read-out: pA2 (converted). Summed up: as §2
The nature of data set [21]: Terminal half life in dogs at the dose of 60 mg/kg. In kind it is ADME, organism-based, Canis lupus familiaris. Further details: dose 60 mg/kg. The following applies: dog, in vivo. Summed up: (§3)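 Overnight-fasted female mongrel dogs with a Foley bladder catheter; bolus into the cephalic vein. Plasma and urine collected before dosing and over 24 h after. Antibacterial activity measured by microbiological assay.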

For data set [22], the system named is Canis familiaris. As to the kind of experiment: Percent of dose in dogs urine at the dose of 60 mg/kg. The format is functional, Canis lupus familiaris. Summed up: as §3
For data set [23], the system named is Pseudomonas aeruginosa. As to the kind of experiment: In vivo efficacy against Pseudomonas aeruginosa infected mice treated at 1 hr and 5 hr post infection. The format is functional. The following applies: Pseudomonas aeruginosa; read-out: ED50.
Data set [24] has as its system Staphylococcus aureus. Description: In vivo efficacy against Staphylococcus aureus infected mice treated at 1 hr and 5 hr post infection. The format is functional. To be noted: Staphylococcus aureus; read-out: ED50.
Data set [25] deals with Escherichia coli. As to the kind of experiment: In vivo efficacy against Escherichia coli infected mice treated at 1 hr and 5 hr post infection. The format is functional. The following applies: Escherichia coli; read-out: ED50.
The subject of data set [26] is Escherichia coli. Description: In vivo efficacy against Escherichia coli infections in mice. In kind it is functional. The following applies: Escherichia coli; read-out: MIC.
Data set [27] relates to Pseudomonas aeruginosa. Description: In vivo efficacy against Pseudomonas aeruginosa infections in mice. In kind it is functional. The following applies: Pseudomonas aeruginosa; read-out: MIC.
Data set [28] deals with Staphylococcus aureus. As to the kind of experiment: In vivo efficacy against Staphylococcus aureus infections in mice. To be noted: Staphylococcus aureus; read-out: MIC. In kind it is functional.

What is called half-life is the time in which the quantity being followed falls by half. In [1], `CO/N=C(\C(=O)N[C@@H]1C(=O)N2C(C(=O)[O-])=C(C[n+]3cccc4c3CCC4)CS[C@H]12)c1csc(N)n1` [CEFPIROME] had a half-life of 1.13 h. For the same molecule, the MIC in [2] worked out at 0.5 µg/mL (≈ 0.972 µM); in data set [3], 0.015 µg/mL (≈ 0.0291 µM); in data set [4], 0.06 µg/mL (≈ 0.117 µM); in data set [5] it was 0.03 µg/mL (≈ 0.0583 µM); in [7], 4 µg/mL (≈ 7.77 µM); in data set [8], 0.015 µg/mL (≈ 0.0291 µM). The MIC in data set [10] amounted to 2 µg/mL (≈ 3.89 µM); in data set [11] it was 8 µg/mL (≈ 15.5 µM); in data set [12], 1 µg/mL (≈ 1.94 µM); in [13], 1 µg/mL (≈ 1.94 µM); in data set [14], 0.015 µg/mL (≈ 0.0291 µM); in [15], 0.125 µg/mL (≈ 0.243 µM). Moreover, the results for the MIC in data set [16] and in [17] were 0.008 µg/mL (≈ 0.0155 µM) and 8 µg/mL (≈ 15.5 µM), respectively. In data set [6], this molecule registered an RAP of 4. The molecule also gave a Dose in data set [9] of 61%. Moreover, the Dose ratio in data set [18] is given as 1.76.
Consider `CO/N=C(\C(=O)N[C@@H]1C(=O)N2C(C(=O)[O-])=C(C[n+]3cccc4ncccc43)CS[C@H]12)c1csc(N)n1`, for which the MIC in [2] is 8 µg/mL (≈ 15.2 µM); in [3] it was 0.06 µg/mL (≈ 0.114 µM); in [4], 0.25 µg/mL (≈ 0.476 µM); in data set [5], 0.125 µg/mL (≈ 0.238 µM); in data set [7], 4 µg/mL (≈ 7.61 µM); in data set [8], 0.06 µg/mL (≈ 0.114 µM). Further, the MIC in [10] came to 4 µg/mL (≈ 7.61 µM); in data set [11], 8 µg/mL (≈ 15.2 µM); in data set [12], 4 µg/mL (≈ 7.61 µM); in data set [13], 2 µg/mL (≈ 3.81 µM); in [14], 0.06 µg/mL (≈ 0.114 µM); in data set [15], 0.5 µg/mL (≈ 0.951 µM). The MIC is > 128 µg/mL in [17] and 0.03 µg/mL (≈ 0.0571 µM) in data set [19].
For `CO/N=C(\C(=O)N[C@@H]1C(=O)N2C(C(=O)[O-])=C(C[n+]3ccc4nc(C)sc4c3)CS[C@H]12)c1csc(N)n1`, the MIC in data set [2] amounted to 16 µg/mL (≈ 29.3 µM); in data set [7], 1 µg/mL (≈ 1.83 µM); in [10], 8 µg/mL (≈ 14.7 µM); in data set [11], 8 µg/mL (≈ 14.7 µM); in data set [12] it was 4 µg/mL (≈ 7.33 µM); in data set [13] it was 1 µg/mL (≈ 1.83 µM). The figures for the MIC in [15], in data set [16] and in data set [17] were 0.25 µg/mL (≈ 0.458 µM), 0.015 µg/mL (≈ 0.0275 µM) and 128 µg/mL (≈ 235 µM), respectively. This molecule also yielded an RAP in data set [6] of 5. For the same molecule, the Kb in [20] was 955 µM.
Usually ED50 stands for the dose at which the effect has come halfway, by size or by number of responders. Molecule `CO/N=C(\C(=O)N[C@@H]1C(=O)N2C(C(=O)[O-])=C(C[n+]3ccccc3)CS[C@H]12)c1csc(N)n1` had a half-life in data set [21] of 1.67 h. Besides, the “Percent of dose recovered in urine” value in data set [22] is recorded as 94%. Further, the MIC in data set [2] turned out to be 2 µg/mL (≈ 4.21 µM); in data set [3], 0.03 µg/mL (≈ 0.0632 µM); in [4] it was 0.06 µg/mL (≈ 0.126 µM); in data set [5], 0.03 µg/mL (≈ 0.0632 µM); in [7], 4 µg/mL (≈ 8.43 µM); in [8], 0.03 µg/mL (≈ 0.0632 µM). In addition, the MIC in data set [26] was 0.06 µg/mL (≈ 0.126 µM); in data set [27], 16 µg/mL (≈ 33.7 µM); in data set [28], 1 µg/mL (≈ 2.11 µM); in data set [10], 2 µg/mL (≈ 4.21 µM); in data set [11], 4 µg/mL (≈ 8.43 µM); in data set [12], 2 µg/mL (≈ 4.21 µM). Further, the MIC was 1 µg/mL (≈ 2.11 µM) in data set [13]; 0.03 µg/mL (≈ 0.0632 µM) in [14]; 0.25 µg/mL (≈ 0.527 µM) in data set [15]; 0.03 µg/mL (≈ 0.0632 µM) in data set [16]; > 128 µg/mL in data set [17]. The RAP in data set [6] came to 9. Also, in [20], the Kb is 490 µM. In addition, the ED50 was found to be 14.4 mg/kg in data set [23], 0.8 mg/kg in data set [24] and 0.07 mg/kg in [25]. In [18], the Dose ratio is on record as 3.04.
In the case of `CO/N=C(\C(=O)N[C@@H]1C(=O)N2C(C(=O)[O-])=C(C[n+]3csc(CCO)c3C)CS[C@H]12)c1csc(N)n1`, the MIC in [2] came out at 4 µg/mL (≈ 7.43 µM); in data set [3], 0.06 µg/mL (≈ 0.111 µM); in [4] it was 0.125 µg/mL (≈ 0.232 µM); in [5], 0.03 µg/mL (≈ 0.0557 µM); in [7], 4 µg/mL (≈ 7.43 µM); in [8] it was 0.03 µg/mL (≈ 0.0557 µM). For the same molecule, the MIC in data set [10] was 8 µg/mL (≈ 14.9 µM); in data set [11], 16 µg/mL (≈ 29.7 µM); in data set [12] it was 4 µg/mL (≈ 7.43 µM); in data set [13], 2 µg/mL (≈ 3.71 µM); in data set [14], 0.03 µg/mL (≈ 0.0557 µM); in data set [15] it was 0.125 µg/mL (≈ 0.232 µM). Further, the MIC was found to be 0.03 µg/mL (≈ 0.0557 µM) in data set [16] and 16 µg/mL (≈ 29.7 µM) in [17]. The molecule also yielded an RAP in [6] of 1. Moreover, in [18], the Dose ratio was determined as 1.27.
